# Screening results: PubChem, several laboratories
# NadD inh: inhibitors of Staphylococcus aureus NadD | purified NadD enzyme, colorimetric absorbance read-out | inhibition, % at 20 µM | 0.78% of 360,000 active; in the data active = inhibition above about 26%
# VIM-2 inhibitor: blocks Pseudomonas aeruginosa VIM-2 metallo-beta-lactamase | purified VIM-2, nitrocefin hydrolysis, epi-absorbance fluorescence | inhibition, % at 5.6 µM | 0.89% of 290,000 active | AID 1527;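 active = inhibition above the mean of all tested compounds plus 3 SD, cutoff set per screening run, cut at about 7.5% in these data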;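 note: red hydrolysis product quenches plate fluorescence so inhibitors raise well fluorescence; 0% = enzyme with DMSO and 100% = DMSO without enzyme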
# HCV core dimer: HCV core protein dimerization inhibition. TR-FRET GST/Flag-core106 dimerization, 1536-well. AID 1899. 0.33% of 300,000 active. inhibition, % at 5 µM;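 active = inhibition above the mean of all tested compounds plus 3 SD, set per screening campaign, cut at about 45% in these data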
#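 System – GST-tagged and Flag-tagged HCV core protein residues 1-106 · Repeats – one well for each compound · Technique – TR-FRET 671 and 617 nm emission · Doses – one concentration, 5 µM, in 0.5% DMSO · Times – 4 h, 22.5 °C incubation · Also added – Eu donor and XL665 acceptor anti-tag antibodies · Measure – percent inhibition of core106 dimerization signal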
# IMP-1 inh-1: blocks Pseudomonas aeruginosa IMP-1 metallo-beta-lactamase | 0.45% of 290,000 active | inhibition, % at 5.6 µM | purified IMP-1, nitrocefin hydrolysis, epi-absorbance fluorescence;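 active = inhibition above the mean plus 3 SD of all compounds in the same screening run, cut at about 4.5% in these data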;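 note: 0% = IMP-1 with DMSO and 100% = DMSO wells lacking enzyme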
#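 Assay system: purified recombinant IMP-1 beta-lactamase. Input: IMP-1 0.2 nM before substrate addition. Buffer or medium: Zinc- and detergent-supplemented HEPES buffer, pH 7.1. Schedule: 25 °C, 15 min preincubation, 25 min reaction. Signal: Epi-absorbance fluorescence, 480 nm excitation, 530 nm emission. Evaluation: percent inhibition from optical density relative to buffer-blank wells.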
# IMP-1 inh-2: blocks IMP-1 metallo-beta-lactamase in VIM-2 selectivity screen; purified IMP-1, nitrocefin hydrolysis, epi-absorbance fluorescence; 1,300 tested, under 10 active; shares compounds with VIM-2 inhibitor; inhibition, % at 5.6 µM; call rule not given here;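 note: 0% = enzyme with vehicle and 100% = vehicle without enzyme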
# VIM-2 FRET inh: counter-screen for VIM-2 inhibitors: epi-absorbance artifacts via FRET | purified VIM-2, CCF2 FRET substrate hydrolysis | shares compounds with VIM-2 inhibitor | 23% of 1,300 active | inhibition, % at 5.6 µM;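 active = inhibition above the mean of all tested compounds plus 3 SD, cut at about 19% in these data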;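 note: 0% = VIM-2 plus DMSO and 100% = no enzyme wells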
# TEM-1 inh: TEM-1 inhibition, counter-screen for VIM-2 inhibitors | shares compounds with VIM-2 inhibitor | Purified TEM-1, nitrocefin hydrolysis, epi-absorbance fluorescence | inhibition, % at 5.6 µM | 3% of 1,300 active | AID 1866;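 active = inhibition above that campaign's mean inhibition plus 3 SD, cut at about 0.46% in these data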;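 note: 0% = TEM-1 with DMSO and 100% = TEM-1 with 100 µM potassium clavulanate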
# Target sequence (P62593 whole entry, looked up): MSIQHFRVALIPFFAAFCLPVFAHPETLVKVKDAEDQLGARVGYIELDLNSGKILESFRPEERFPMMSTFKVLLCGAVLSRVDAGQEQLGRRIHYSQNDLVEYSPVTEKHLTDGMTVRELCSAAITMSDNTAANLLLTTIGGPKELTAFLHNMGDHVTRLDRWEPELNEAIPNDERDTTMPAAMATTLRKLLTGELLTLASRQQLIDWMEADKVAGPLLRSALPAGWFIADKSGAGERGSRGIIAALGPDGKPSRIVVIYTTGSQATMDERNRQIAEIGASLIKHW
# VIM-2 confirm 2: confirmation of P. aeruginosa VIM-2 metallo-beta-lactamase inhibitors. purified VIM-2, nitrocefin hydrolysis, epi-absorbance. 96% of 1,300 active. inhibition, % at 5.6 µM. AID 2187. shares compounds with VIM-2 inhibitor;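 active = inhibition of the VIM-2 beta-lactamase enzyme above about 11% from the earlier first-round screen, limit read from the data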;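 note: 0% = VIM-2 with DMSO and 100% = buffer wells without enzyme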
# Starred values were filed as active, the others as inactive; · = not tested or not shown. Most compounds without a hit are left out; they make up all but 1.9% or so of the library.
SMILES,NadD inh,VIM-2 inhibitor,HCV core dimer,IMP-1 inh-1,IMP-1 inh-2,VIM-2 FRET inh,TEM-1 inh,VIM-2 confirm 2
Cc1cc2cc(C)c3nnc(SCC(=O)NCc4ccco4)n3c2cc1C,-5,13*,4,-4,-1,8,0,24*
O=C(COC(=O)c1cccs1)NCc1ccco1,-2,·,6,·,·,·,·,·
CN(CCCNC(=O)c1cc2c(Cl)nc3ccccc3c2s1)Cc1ccccc1,2,22*,-9,1,-2,2,-7,31*
COc1cnc(-c2ccccn2)nc1Oc1ccc(Cl)c2ccccc12,27,39*,2,-4,-4,-30,-6,76*
Cc1ccc(Cn2ncc3c(NN)ncnc32)cc1,7,41*,·,-2,-4,-10,-5,58*
O=c1c2ccccc2cnn1Cc1n[nH]c(=S)n1C1CC2CCC1C2 (stereo not drawn),4,15*,-1,-4,-3,38*,-6,21*
CCOC(=O)N1CCN(S(=O)(=O)c2ccc(C(=O)NNc3nc4c(C)cc(C)cc4s3)cc2)CC1,15,-3,2,-1,·,·,·,·
COc1ccc(-c2nc3c(C)cc(Br)cn3c2Cc2ccsc2)cc1OC,2,·,·,·,·,·,·,·
Cc1ccccc1C(=O)Nc1nnc(SCC(=O)NCc2ccco2)s1,-7,52*,11,-2,-4,75*,-6,61*
O=C1C(=O)N(c2nccs2)C(c2ccccc2F)/C1=C(\O)c1ccc2c(c1)OCCO2 (stereo not drawn),4,21*,-2,1,-3,33*,-5,22*
Cc1c(OCC(=O)NCc2cccnc2)ccc2c3c(c(=O)oc12)CCC3,4,27*,-6,0,-4,-1,-11,31*
Cc1ccc2c(c1)N(CCC(=O)NC1CCCCC1)C(=O)CO2,3,-1,-6,-1,·,·,·,·
COc1cnc(-c2ccccn2)nc1Oc1ccc(F)cc1F,2,18*,-4,-5,-5,-30,-4,29*
Clc1ccccc1-c1ccc(/C=N/n2cnnc2)o1,-1,21*,-1,-4,-3,-1,-6,42*
CCOC(=O)c1c(NC(=O)CSc2ncn[nH]2)sc(C(C)=O)c1C,0,24*,6,-4,-2,-2,-6,32*
COc1ccccc1N1CC(O)=C(c2nc3ccccc3c(=O)[nH]2)C1=N,10,15*,4,-3,-4,-6,-9,23*
CNC(=S)/N=C/NOCc1ccc(Cl)cc1Cl,-7,-1,-5,1,·,·,·,·
CCCCn1c2ccccc2c2nnc(SCCN3CCCCC3)nc21,-11,13*,·,-3,-3,-6,-7,19*
O=C(c1ccco1)[C@@H]1[C@@H]2C(=O)N(c3ccc(F)cc3)C(=O)[C@@H]2C2c3ccccc3C=CN21 (stereo partly drawn),·,5,-1,4,·,·,·,·
COc1ccc(S(=O)(=O)Nc2cc3c(C(C)=O)c(C)oc3c3ccccc23)cc1,-1,-3,25,-1,·,·,·,·
CC(Oc1ccc2c(c1)oc(=O)c1ccccc12)C(=O)NCCN1CCOCC1 (stereo not drawn),4,14*,3,3,-3,-1,-7,23*
Cc1c(Cl)cccc1-c1ccc(/C=N/n2cnnc2)o1,0,32*,9,0,-4,-5,-7,53*
CCc1ccc(NC(=O)Cc2ccc(OC)cc2)cc1,·,-2,-3,0,·,·,·,·
O=C(Nc1ccccc1Cl)N1CCN(c2ccc3nnc(-c4ccccc4)n3n2)CC1,-3,16*,9,1,0,8,-1,24*
CC(=O)N1CCN(C(=S)c2ccc(N(C)C)cc2)CC1,-1,1,-6,-3,·,·,·,·
SMILES,NadD inh,VIM-2 inhibitor,HCV core dimer,IMP-1 inh-1,IMP-1 inh-2,VIM-2 FRET inh,TEM-1 inh,VIM-2 confirm 2
CCN(CC)c1ccc(-c2nn3c(-c4ccccc4OC)nnc3s2)cc1,-1,13*,15,-4,-4,-9,-8,1
CC(C)C[C@H]1CN([C@@H](Cc2ccc(O)cc2)CN2CCC[C@H]2CN2C(=O)C(=O)NC[C@@H]2Cc2ccccc2)C(=O)C(=O)N1CC1CCCCC1,23,·,·,·,·,·,·,·
c1ccc(-c2nccc(-c3ccco3)n2)nc1,-9,34*,1,-1,-5,-20,-7,30*
O=C(CSc1nnc(NC(=O)C2CCCCC2)s1)NCc1ccco1,-7,28*,2,-4,-4,62*,-7,43*
Cc1c2ccccc2cc[n+]1CCCS(=O)(=O)[O-],5,-2,2,-2,·,·,·,·
O=C(CSc1ccsc1[N+](=O)[O-])N1CCN(c2ccccc2)CC1,5,0,19,-2,·,·,·,·
CCNc1nc(-c2cc(C)n(Cc3ccco3)c2C)cs1,23,-3,30,0,·,·,·,·
CCCCNC(=O)CC1Nc2ccccc2NC1=O (stereo not drawn),5,-4,-3,-2,·,·,·,·
O=Cc1c(NCc2ccc(Cl)cc2)c2ccccc2[nH]c1=O,-4,14*,-3,-4,-3,38*,-6,24*
CCOc1ccc(CNC(=O)C2Cc3cc(S(=O)(=O)N4CCCC4)ccc3N2C(C)=O)cc1 (stereo not drawn),-3,25*,-6,0,-4,-3,-4,1
O=C(COc1ccc(Br)cc1Cl)c1ccc[nH]1,0,-3,7,-4,·,·,·,·
CN(C)CCN1CCc2ccccc21,0,23*,-6,-6,-3,-4,-6,11*
Cc1ccc2nc(SCC(=O)c3cc(C)n(C)c3C)[nH]c2c1,-3,-3,7,-3,·,·,·,·
Cc1ccc(-c2csc(C3C(N)=NC(S)=C(C#N)C34CCCCC4)n2)cc1 (stereo not drawn),27,-3,40,-3,·,·,·,·
CC(=O)Nc1ccc2c(CSc3nnc(N)s3)cc(=O)oc2c1,2,21*,3,2,-4,10,-7,5
COc1ccc(CNC(=O)CCSCc2ccccc2C)cc1,-9,-2,-2,-2,·,·,·,·
COc1cc(/C=N/NC(=O)/C(=C\c2ccc([N+](=O)[O-])cc2)NC(=O)c2ccccc2)cc(OC)c1O,10,-1,-1,-2,·,·,·,·
CC(Oc1cc2oc(=O)c3c(c2cc1Cl)CCC3)C(=O)NCCCN1CCOCC1 (stereo not drawn),-3,-1,9,-2,·,·,·,·
Cc1[nH]nc2c1C(c1ccsc1C)C(C#N)=C(N)O2 (stereo not drawn),8,-2,-12,-5,·,·,·,·
CN1CCN(CCCNC(=O)c2cc3c(=O)n(C)c4ccccc4c3s2)CC1,-5,21*,4,3,-3,1,-7,29*
COc1cc(OC)cc(C(=O)Nc2ccc(N3CCOCC3)cc2N2CCOCC2)c1,5,·,·,·,·,·,·,·
Cc1ccc2[nH]c(O)c(N=NC(N)=S)c2c1,1,-2,-4,-2,·,·,·,·
